For test [1], the system named is MV4-11. As to the kind of experiment: Induction of apoptosis in human MV4-11 cells assessed as increase in cleaved PARP level at 1 to 2 uM after 24 hrs by Western blot method. The format is functional, cell-based. Summed up: (§1)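 MV4-11 (1,500,000/well) or PC-3 (300,000/well) grown 12 h, then treated 24 h at 1 and 2 μM, with 5 μM SAHA as reference. RIPA lysis, sonication and centrifugation, BCA normalization. NuPAGE 4–12% Bis-Tris gel in MES, transfer, primary antibodies 1/1000 overnight at 4 °C. Actin as loading control.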
For orientation: A western blot detects proteins with antibodies after separation by electrophoresis.

For test [2], the target named is T1, Histone deacetylase 7 (Homo sapiens, UniProt Q8WUI4).
T1 sequence (Q8WUI4 whole entry): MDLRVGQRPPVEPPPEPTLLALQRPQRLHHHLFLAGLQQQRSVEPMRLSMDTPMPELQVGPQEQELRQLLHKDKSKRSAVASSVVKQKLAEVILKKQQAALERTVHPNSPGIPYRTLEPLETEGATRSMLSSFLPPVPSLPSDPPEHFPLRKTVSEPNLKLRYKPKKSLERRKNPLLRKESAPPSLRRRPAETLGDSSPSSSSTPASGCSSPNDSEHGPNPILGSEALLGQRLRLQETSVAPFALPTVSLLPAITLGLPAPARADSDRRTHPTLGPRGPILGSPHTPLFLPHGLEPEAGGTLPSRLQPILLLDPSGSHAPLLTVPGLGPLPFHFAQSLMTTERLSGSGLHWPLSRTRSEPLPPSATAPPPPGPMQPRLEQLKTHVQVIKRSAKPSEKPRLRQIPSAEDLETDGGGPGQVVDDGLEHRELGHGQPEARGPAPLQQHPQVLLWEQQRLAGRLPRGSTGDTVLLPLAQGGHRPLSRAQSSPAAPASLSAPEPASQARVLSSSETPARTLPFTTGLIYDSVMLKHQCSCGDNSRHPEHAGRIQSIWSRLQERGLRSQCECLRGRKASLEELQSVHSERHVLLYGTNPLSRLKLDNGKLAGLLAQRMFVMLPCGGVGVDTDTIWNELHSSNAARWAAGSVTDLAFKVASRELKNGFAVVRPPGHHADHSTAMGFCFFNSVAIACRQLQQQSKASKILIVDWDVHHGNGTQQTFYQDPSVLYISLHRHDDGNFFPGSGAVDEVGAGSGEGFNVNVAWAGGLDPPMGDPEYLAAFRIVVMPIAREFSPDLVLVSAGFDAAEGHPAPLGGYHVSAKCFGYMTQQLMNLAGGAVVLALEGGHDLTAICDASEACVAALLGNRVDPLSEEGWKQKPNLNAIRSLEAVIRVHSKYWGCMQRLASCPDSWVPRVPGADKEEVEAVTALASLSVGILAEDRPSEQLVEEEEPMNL
Briefly: Inhibition of recombinant human N-terminal GST-tagged HDAC7 (518-end residues) expressed in baculovirus expression system using Boc-Lys(trifluoroacetyl)-AMC as substrate preincubated for 1 hr followed by substrate addition measured after 2 hrs by fluorescence assay. A digest of the protocol: (§2)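 Recombinant HDAC incubated with serial compound dilutions at 30 °C for 1 h. Reaction run 2 h at 30 °C, stopped with developer containing trypsin and TSA. Fluorescence read after 30 min at 360/460 nm. Inhibition relative to control wells; IC50 from variable-slope fit.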

The target of test [3] is Histone deacetylase 5 (Homo sapiens, UniProt Q9UQL6). Briefly: Inhibition of recombinant human HDAC5 expressed in baculovirus expression system using Boc-Lys(trifluoroacetyl)-AMC as substrate preincubated for 1 hr followed by substrate addition measured after 2 hrs by fluorescence assay. Summed up:
as §2

Test [4] deals with Histone deacetylase 9 (Homo sapiens, UniProt Q9UKV0). As to the kind of experiment: Inhibition of recombinant human C-terminal His-tagged HDAC9 (604 to 1066 residues) expressed in baculovirus expression system using Boc-Lys(trifluoroacetyl)-AMC as substrate preincubated for 1 hr followed by substrate addition measured after 2 hrs by fluorescence assay. A digest of the protocol:
as §2

For test [5], the target named is T2, Histone deacetylase 2 (Homo sapiens, UniProt Q92769). Briefly: Inhibition of full length recombinant human C-terminal FLAG/His-tagged HDAC2 expressed in baculovirus expression system using Boc-Lys(acetyl)-AMC as substrate preincubated for 1 hr followed by substrate addition measured after 2 hrs by fluorescence assay. A digest of the protocol: as §2
T2 sequence (Q92769 whole entry): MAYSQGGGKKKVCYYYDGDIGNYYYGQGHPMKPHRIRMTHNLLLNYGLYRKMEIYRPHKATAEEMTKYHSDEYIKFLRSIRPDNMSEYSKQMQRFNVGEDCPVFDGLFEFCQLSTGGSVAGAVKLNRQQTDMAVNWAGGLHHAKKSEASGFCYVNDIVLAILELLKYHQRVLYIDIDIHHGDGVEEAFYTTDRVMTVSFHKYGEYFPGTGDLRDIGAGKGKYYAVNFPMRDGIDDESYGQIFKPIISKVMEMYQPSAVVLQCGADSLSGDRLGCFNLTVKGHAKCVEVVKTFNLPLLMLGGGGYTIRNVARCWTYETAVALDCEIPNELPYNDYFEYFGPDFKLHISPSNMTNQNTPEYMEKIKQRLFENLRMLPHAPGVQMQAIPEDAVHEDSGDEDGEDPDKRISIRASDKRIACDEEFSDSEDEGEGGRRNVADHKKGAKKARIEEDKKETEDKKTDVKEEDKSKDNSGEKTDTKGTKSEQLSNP
Test [6] concerns the target Histone deacetylase 3 (Homo sapiens) (UniProt O15379). Particulars: 0.25 to 2 uM.
For test [7], the system named is PC-3. Briefly: Induction of apoptosis in human PC3 cells assessed as increase in cleaved PARP level at 1 to 2 uM after 24 hrs by Western blot method. The format is functional, cell-based. A digest of the protocol:
as §1

Test [8] has as its system MV4-11. Briefly: Downregulation of HDAC6 protein expression in human MV4-11 cells at >= 0.5 uM after 24 hrs by Western blot analysis. It counts as functional, cell-based. Summed up:
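MV4-11 cells treated 24 h at 0.25, 0.5, 1 and 2 μM, with 5 μM SAHA as reference. RIPA lysates normalized by BCA, run on 4–12% Bis-Tris gels, probed with primary antibodies at 1/1000 overnight at 4 °C. HDAC6 and acetylated histones/tubulin detected; actin as loading control. Representative of n = 2.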

In test [9] the test system is PC-3. Briefly: Downregulation of HDAC1 protein expression in human PC3 cells at 1 to 2 uM after 24 hrs by Western blot method. It counts as functional, cell-based. A digest of the protocol:
as §1

The target of test [10] is T3, Histone deacetylase 1 (Homo sapiens, UniProt Q13547). Particulars: 0.25 to 2 uM.
T3 sequence (Q13547 whole entry): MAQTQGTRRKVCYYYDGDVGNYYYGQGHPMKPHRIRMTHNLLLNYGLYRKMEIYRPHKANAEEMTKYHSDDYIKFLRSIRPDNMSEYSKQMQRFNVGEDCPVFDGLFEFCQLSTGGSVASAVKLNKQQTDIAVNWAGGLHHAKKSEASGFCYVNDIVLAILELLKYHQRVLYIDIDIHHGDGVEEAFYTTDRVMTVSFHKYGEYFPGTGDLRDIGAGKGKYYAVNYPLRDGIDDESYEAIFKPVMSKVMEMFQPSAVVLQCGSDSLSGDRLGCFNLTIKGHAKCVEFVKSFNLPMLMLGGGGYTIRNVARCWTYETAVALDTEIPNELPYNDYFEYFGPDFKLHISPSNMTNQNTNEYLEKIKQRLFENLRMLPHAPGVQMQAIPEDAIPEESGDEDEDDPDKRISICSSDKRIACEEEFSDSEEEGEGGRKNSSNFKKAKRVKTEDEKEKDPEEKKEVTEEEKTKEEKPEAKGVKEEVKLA
Test [11] has as its target T2, Histone deacetylase 2. The following applies: 0.25 to 2 uM.
The target of test [12] is T2, Histone deacetylase 2. Particulars: 0.25 to 2 uM. The source holds these as a separate data set.
The target in test [13] is Matrix metalloproteinase 2/9 (Homo sapiens) (UniProt P08253+P14780). Briefly: Inhibition of human MMP2/C-terminal hemopexin domain truncated MMP9 up to 50 uM preincubated for 10 to 15 mins followed by substrate addition measured after 2 hrs by fluorescence assay. It counts as protein assay. Summed up:
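Gelatinase kit assay: compound (100 μM stock), MMP inhibitor (40 μM stock) or activation buffer combined with MMP-2/MMP-9 in activation buffer. After 10–15 min, substrate added and incubated at 37 °C for 2 h. Fluorescence read at 320/405 nm.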

For test [14], the system named is PC-3. As to the kind of experiment: Antiproliferative activity against human PC3 cells assessed as cell viability at 2 uM after 48 hrs by CellTiter-Blue assay relative to control. It counts as functional, cell-based. Summed up:
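MV4-11 and PC-3 cells treated with 10 or 2 μM (or 0 μM) and sampled at 24 and 48 h. Viable cells measured by CellTiter-Blue resorufin fluorescence, read as in the EC50 assay, which is proportional to viable cell number. Representative of n = 2 experiments.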

For test [15], the system named is PC-3. As to the kind of experiment: Induction of morphological changes in human PC3 cells at 2 to 10 uM after 48 hrs by phase contrast microscopic method. It counts as functional, cell-based. Summed up:
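PC-3 cells treated 48 h with vehicle (DMSO), 2 μM or 10 μM and examined by phase-contrast light microscopy for morphology. Representative of n = 2.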

In test [16] the target is T3, Histone deacetylase 1. As to the kind of experiment: Inhibition of full length recombinant human C-terminal FLAG/His-tagged HDAC1 expressed in baculovirus expression system using Boc-Lys(acetyl)-AMC as substrate preincubated for 1 hr followed by substrate addition measured after 2 hrs by fluorescence assay. Summed up:
as §2

pIC50: −log10 of the molar value. The source made the active and inactive calls. No cut-off for these calls is given here.

In general, pIC50 refers to −log10 of the IC50, conventionally taken in molar units.

Chain of Histone deacetylase 9 (Q9UKV0 whole entry, the tested form may be a part): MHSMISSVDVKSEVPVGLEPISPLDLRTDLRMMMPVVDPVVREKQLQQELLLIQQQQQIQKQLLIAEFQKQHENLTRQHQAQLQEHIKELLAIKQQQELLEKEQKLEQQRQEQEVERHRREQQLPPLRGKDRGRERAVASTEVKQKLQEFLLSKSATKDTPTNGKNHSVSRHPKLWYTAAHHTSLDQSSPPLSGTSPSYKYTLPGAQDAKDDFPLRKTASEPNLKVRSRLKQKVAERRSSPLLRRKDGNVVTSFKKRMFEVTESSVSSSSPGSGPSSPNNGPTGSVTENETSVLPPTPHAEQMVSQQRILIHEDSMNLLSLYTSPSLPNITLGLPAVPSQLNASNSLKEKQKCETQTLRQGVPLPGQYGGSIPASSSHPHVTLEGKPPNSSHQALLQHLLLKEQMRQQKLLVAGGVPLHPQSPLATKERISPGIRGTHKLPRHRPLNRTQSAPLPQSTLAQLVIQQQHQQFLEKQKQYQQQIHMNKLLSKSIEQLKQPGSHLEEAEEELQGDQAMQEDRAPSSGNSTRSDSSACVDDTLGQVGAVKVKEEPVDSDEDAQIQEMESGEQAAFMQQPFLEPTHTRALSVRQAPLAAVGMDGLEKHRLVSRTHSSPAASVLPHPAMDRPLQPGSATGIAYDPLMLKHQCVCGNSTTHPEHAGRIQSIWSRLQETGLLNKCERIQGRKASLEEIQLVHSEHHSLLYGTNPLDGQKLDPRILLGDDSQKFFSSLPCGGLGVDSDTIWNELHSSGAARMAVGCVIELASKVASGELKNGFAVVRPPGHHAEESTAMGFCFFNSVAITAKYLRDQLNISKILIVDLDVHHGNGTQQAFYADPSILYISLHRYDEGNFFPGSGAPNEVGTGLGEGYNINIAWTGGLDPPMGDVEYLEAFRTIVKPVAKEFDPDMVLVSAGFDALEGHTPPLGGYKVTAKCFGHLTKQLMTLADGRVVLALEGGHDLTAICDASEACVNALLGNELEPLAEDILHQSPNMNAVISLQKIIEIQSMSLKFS
Chain of Histone deacetylase 3 (Homo sapiens) (O15379 whole entry): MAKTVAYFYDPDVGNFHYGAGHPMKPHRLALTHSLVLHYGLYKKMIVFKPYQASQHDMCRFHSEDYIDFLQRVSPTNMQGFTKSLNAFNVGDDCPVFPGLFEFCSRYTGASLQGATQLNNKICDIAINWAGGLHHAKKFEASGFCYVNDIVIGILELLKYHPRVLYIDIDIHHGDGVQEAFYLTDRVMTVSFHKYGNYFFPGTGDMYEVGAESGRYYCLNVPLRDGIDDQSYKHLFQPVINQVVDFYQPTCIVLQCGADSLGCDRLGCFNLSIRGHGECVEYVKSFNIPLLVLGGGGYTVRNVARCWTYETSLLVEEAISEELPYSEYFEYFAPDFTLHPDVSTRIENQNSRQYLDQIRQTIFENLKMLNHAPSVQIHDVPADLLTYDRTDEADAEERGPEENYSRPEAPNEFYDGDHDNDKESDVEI
Chain of Matrix metalloproteinase 2/9 (Homo sapiens) (P08253 whole entry, looked up, the tested form may be a part): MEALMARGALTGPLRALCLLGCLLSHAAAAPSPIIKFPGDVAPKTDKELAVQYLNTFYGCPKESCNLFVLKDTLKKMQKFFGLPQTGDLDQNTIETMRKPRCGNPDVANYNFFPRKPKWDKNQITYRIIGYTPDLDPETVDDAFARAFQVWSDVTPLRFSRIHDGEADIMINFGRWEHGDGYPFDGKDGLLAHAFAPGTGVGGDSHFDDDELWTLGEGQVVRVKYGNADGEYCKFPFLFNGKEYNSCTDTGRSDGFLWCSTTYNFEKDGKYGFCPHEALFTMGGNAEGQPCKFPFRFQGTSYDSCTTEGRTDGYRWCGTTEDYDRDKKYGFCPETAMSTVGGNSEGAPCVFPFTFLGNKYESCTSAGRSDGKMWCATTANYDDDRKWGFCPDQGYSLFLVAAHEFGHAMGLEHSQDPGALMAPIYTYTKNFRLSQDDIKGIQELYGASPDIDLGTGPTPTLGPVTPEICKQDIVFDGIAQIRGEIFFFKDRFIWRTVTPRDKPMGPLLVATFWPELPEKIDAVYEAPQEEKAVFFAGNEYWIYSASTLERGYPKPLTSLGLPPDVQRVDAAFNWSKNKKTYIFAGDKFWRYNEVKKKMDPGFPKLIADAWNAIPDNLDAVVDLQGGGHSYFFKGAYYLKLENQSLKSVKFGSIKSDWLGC
Chain of Matrix metalloproteinase 2/9 (Homo sapiens) (P14780 whole entry, looked up, the tested form may be a part): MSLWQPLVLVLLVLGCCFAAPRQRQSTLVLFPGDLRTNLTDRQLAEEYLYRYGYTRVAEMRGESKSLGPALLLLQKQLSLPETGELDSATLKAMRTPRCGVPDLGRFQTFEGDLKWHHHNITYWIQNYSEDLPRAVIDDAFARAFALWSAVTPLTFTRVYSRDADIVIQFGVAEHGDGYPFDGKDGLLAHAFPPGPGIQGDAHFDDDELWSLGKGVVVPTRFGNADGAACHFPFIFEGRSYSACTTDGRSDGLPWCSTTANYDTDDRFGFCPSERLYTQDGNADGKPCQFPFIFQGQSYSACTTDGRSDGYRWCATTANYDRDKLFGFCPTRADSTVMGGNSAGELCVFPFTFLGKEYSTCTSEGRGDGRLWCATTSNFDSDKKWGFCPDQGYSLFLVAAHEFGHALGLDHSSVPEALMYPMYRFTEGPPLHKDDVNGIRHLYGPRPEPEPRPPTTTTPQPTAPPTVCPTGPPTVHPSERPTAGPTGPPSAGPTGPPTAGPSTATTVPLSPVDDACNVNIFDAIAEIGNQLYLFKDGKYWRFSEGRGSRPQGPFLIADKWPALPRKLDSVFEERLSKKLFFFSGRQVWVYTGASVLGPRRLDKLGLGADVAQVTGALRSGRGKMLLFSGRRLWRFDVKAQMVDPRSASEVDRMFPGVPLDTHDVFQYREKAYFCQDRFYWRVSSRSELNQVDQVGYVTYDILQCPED
Chain of Histone deacetylase 5 (Q9UQL6 whole entry): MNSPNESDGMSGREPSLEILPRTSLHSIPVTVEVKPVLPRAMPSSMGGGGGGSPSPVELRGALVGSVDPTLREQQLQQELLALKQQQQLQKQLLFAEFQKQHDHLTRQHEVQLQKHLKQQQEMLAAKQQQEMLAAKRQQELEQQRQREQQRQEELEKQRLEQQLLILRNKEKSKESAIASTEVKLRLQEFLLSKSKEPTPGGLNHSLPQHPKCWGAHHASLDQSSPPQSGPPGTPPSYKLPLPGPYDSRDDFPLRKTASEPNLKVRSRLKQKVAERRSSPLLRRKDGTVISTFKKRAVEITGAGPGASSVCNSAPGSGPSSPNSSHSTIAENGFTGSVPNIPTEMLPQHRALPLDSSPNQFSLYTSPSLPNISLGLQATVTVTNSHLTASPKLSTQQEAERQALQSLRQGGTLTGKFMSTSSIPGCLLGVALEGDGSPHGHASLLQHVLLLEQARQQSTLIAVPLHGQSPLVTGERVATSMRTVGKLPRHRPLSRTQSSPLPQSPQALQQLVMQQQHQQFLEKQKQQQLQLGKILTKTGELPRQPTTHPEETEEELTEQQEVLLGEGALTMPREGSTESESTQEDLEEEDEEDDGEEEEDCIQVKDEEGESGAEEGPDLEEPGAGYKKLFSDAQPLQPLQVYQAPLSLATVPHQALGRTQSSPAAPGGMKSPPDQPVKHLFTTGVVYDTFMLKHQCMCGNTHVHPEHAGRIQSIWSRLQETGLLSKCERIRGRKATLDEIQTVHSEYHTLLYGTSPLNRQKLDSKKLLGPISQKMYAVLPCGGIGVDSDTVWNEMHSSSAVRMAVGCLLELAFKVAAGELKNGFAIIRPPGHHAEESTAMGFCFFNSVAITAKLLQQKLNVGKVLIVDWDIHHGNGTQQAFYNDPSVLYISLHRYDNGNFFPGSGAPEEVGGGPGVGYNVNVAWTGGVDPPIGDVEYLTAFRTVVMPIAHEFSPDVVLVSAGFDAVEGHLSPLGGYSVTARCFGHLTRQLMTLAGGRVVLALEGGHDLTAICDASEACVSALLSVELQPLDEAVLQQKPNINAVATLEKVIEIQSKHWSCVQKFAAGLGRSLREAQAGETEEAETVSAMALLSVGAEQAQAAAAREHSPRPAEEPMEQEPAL

For `CCCNNC(=O)c1ccc(NC(=O)[C@H](Cc2c[nH]c3ccccc23)NC(=O)c2ccc(OC)cc2)cc1`, the outcome in [1] and in test [8] was Active. Further, the pIC50 is < 4.30 in test [2]; < 4.30 in [3]; < 4.30 in test [4]; 7.55 in test [5]; 8.02 in test [16]. In addition, the inhibition result in test [6], in test [10], in test [11] and in test [12] was “Active” each time. The result in test [7], in [9], in test [14] and in test [15] was inactive. Moreover, in test [13], the inhibition result was “inactive”.

(Values after ChEMBL document CHEMBL4020839, “Class I HDAC Inhibitors Display Different Antitumor Mechanism in Leukemia and Prostatic Cancer Cells Depending on Their p53 Status” (J Med Chem, 2018).)
